Rows were chosen to be rich in hits. Some 1.3% of all compounds tested hit in one or more screens of this group.
ARFGAP1 inhibitor: inhibitors of rat ARFGAP1 GAP activity, primary screen, biochemical, fluorescence polarization, GDP tracer; Arfgap1-stimulated ARF1 GTP hydrolysis, GDP FP detection; inhibition, % at 16.5 µM; actives 0.26% (n = 360,000); AID 651572, 2012;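 active = inhibition above a per-plate limit, mean inhibition of low control wells plus 3 SD, cut at about 25% in these data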
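Material – truncated rat Arfgap1 GAP domain · Buffer or medium – HEPES-based buffer, pH 7.5 · Reagent – human ARF1(Δ1-17)-GTP substrate · Dosing – 16.5 µM single point, 1.26% DMSO · Schedule – GTP hydrolysis reaction 2 h at 25 °C · Technique – GDP detection by fluorescence polarization · Benchmarks – No-Arfgap1 wells (100%) versus DMSO full-reaction wells (0%) · Repeats – single replicate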
CASP6 VEID inh: human caspase-6 inhibitors, primary screen, biochemical, VEID-R110 fluorescence, single point, set 2; AID 686996, 2013; purified caspase-6, Z-VEID-R110 cleavage fluorescence; inhibition, % at 12.5 µM; P55212; actives 0.53% (n = 350,000);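 active = mean inhibition across replicates at least about 35%, with every replicate also reaching that limit, limit read from the data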
Target sequence (P55212 24-179 limits assumed): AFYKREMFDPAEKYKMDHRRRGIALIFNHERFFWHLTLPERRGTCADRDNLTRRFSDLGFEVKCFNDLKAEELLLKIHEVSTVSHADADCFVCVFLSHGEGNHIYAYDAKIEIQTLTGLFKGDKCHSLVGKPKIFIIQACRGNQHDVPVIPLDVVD
Target sequence (P55212 194-293 limits assumed): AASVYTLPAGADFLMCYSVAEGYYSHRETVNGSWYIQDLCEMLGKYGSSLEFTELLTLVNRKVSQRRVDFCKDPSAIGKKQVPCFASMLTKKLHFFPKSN
TDP2 inh: human TDP2 enzyme inhibitors, primary screen, biochemical, epi absorbance, recombinant enzyme. AID 720702, 2013. Tyrosyl-DNA phosphodiesterase 2 (Homo sapiens), O95551. T5PNP hydrolysis, p-nitrophenol absorbance 415 nm. actives 0.34% (n = 370,000). inhibition, % at 12.8 µM;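 active = inhibition above the mean of all tested compounds plus 3 SD, set per campaign, cut at about 25% in these data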
Target sequence (O95551 whole entry, looked up): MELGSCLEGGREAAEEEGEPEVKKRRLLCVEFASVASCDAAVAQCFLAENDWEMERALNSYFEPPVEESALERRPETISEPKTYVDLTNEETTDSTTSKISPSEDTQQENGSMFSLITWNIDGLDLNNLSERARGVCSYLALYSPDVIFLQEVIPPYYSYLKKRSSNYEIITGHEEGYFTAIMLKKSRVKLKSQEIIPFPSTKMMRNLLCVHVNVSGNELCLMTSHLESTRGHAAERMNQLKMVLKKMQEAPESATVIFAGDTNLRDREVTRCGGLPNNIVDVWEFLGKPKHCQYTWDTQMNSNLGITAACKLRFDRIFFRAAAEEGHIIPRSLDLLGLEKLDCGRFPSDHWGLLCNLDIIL
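Test system: Human TDP2 enzyme | Reagent: 5 mM T5PNP | Compound dosing: 12.8 µM single point, 1% DMSO | Incubation: Enzyme reaction with compound for 2 h at 37 °C | Technique: p-Nitrophenol epi absorbance | Read-out: % inhibition relative to enzyme-containing and enzyme-free wells | Benchmarks: High control without enzyme, low control DMSO plus TDP2 | Replicates: Singlicate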
ASAP1 GAP inh: inhibitors of human ASAP1 ArfGAP activity, primary screen, biochemical, fluorescence polarization; Arf-GAP with SH3 domain, ANK repeat and PH domain-containing protein 1 (Homo sapiens), …; ASAP1-stimulated ARF1 GTP hydrolysis, GDP FP detection; inhibition, % at 16.5 µM; actives 0.19% (n = 360,000); AID 624377, 2012; in the data active = inhibition above about 25%
LEDGF integ inh: blockers of LEDGF/p75-dependent integrase strand transfer – biochemical, TR-FRET, high throughput, primary screen; AID 743269, 2014; HIV-1 integrase (with human LEDGF/p75); actives 0.64% (n = 370,000); inhibition, % at 3.7 µM; TR-FRET IN-LEDGF/p75 DNA integration, Eu/Cy5;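 active = inhibition above the screen-wide mean plus 3 SD, cut at about 13% in these data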;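 note: signal is the Cy5 over europium emission ratio at 671 and 618 nm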
IN multimer up: HIV-1 IN multimer formation enhancers, counter-screen for LEDGF/p75 integration inhibitor project, biochemical, TR-FRET; shares compounds with LEDGF integ inh; TR-FRET HIV-1 integrase multimerization; activation, % at 7.7 µM; actives 17% (n = 2,000); in the data active = activation above about 8.9%
TRFRET interf: TR-FRET optical interference artefacts, confirmation, artefact control for LEDGF/p75-dependent integration inhibitor project, biochemical, HIV-1 IN multimerization. TR-FRET optical interference counterscreen. inhibition, % at 7.7 µM. 2,000 tested, under 10 active. shares compounds with LEDGF integ inh;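 active = inhibition above the mean over all tested compounds plus 3 SD, which no compound reached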
LEDGF integ conf: inhibitors of HIV-1 IN-LEDGF/p75 DNA integration, confirmation, biochemical, TR-FRET | actives 36% (n = 2,000) | shares compounds with LEDGF integ inh | inhibition, % at 3.7 µM | TR-FRET LEDGF/p75-dependent HIV-1 integration; in the data active = inhibition above about 14%
Numbers stand for hits.

Screening CC(=O)c1ccc(OC2(C)CCN(Cc3ccc4c(c3)OCCO4)C2)cc1 (stereo unspecified) returned ARFGAP1 inhibitor inactive, CASP6 VEID inh inactive, TDP2 inh inactive, ASAP1 GAP inh inactive, LEDGF integ inh 14.8, IN multimer up inactive, TRFRET interf inactive and LEDGF integ conf inactive.
For COc1ccccc1N1CCN(Cc2nc(N)nc(Nc3ccc(C)c(Cl)c3)n2)CC1 the results were ARFGAP1 inhibitor inactive, TDP2 inh inactive, ASAP1 GAP inh inactive, LEDGF integ inh 13, IN multimer up inactive, TRFRET interf inactive and LEDGF integ conf inactive.
Screening COc1ccc(-c2csc3ncnc(N4CCN(S(=O)(=O)c5cccc(Br)c5)CC4)c23)cc1 returned ARFGAP1 inhibitor inactive, CASP6 VEID inh inactive, TDP2 inh inactive, ASAP1 GAP inh inactive and LEDGF integ inh inactive.
CN(C)c1ccc(O)c2c1CC1CC3C(N(C)C)C(=O)C(C(N)=O)=C(O)[C@@]3(O)C(=O)C1=C2O (stereo partly specified) was read as ARFGAP1 inhibitor inactive, CASP6 VEID inh inactive, TDP2 inh inactive, ASAP1 GAP inh inactive, LEDGF integ inh 22.1, IN multimer up 10.0, TRFRET interf inactive and LEDGF integ conf inactive.
COc1cc2c(C#N)c(N3CCCCC3)nc(N)c2c(N)n1 was read as ARFGAP1 inhibitor inactive, TDP2 inh inactive, ASAP1 GAP inh inactive, LEDGF integ inh 34, IN multimer up inactive, TRFRET interf inactive and LEDGF integ conf inactive.
CCOC(=O)C1CCCN(C(=O)c2cc(-c3ccco3)nc3ccccc23)C1 (stereo unspecified) was read as ARFGAP1 inhibitor inactive, CASP6 VEID inh inactive, TDP2 inh inactive, ASAP1 GAP inh inactive, LEDGF integ inh 25, IN multimer up inactive, TRFRET interf inactive and LEDGF integ conf 48.
CCCC#Cc1cnc2c(c1)C(=O)N([C@H](C)CO)C[C@@H](C)[C@@H](CN(C)C(=O)c1cccnc1)O2 was read as CASP6 VEID inh inactive.
`CC1CCC(C(=O)NNC(=O)c2cc(-c3ccco3)[nH]n2)CC1` (stereo unspecified) gave ARFGAP1 inhibitor inactive, CASP6 VEID inh inactive, TDP2 inh inactive, ASAP1 GAP inh inactive and LEDGF integ inh inactive.
For COc1cc(/C=C2\SC(=S)N(NC(=O)c3ccc(O)cc3)C2=O)ccc1O the results were ARFGAP1 inhibitor inactive, CASP6 VEID inh inactive, TDP2 inh inactive, ASAP1 GAP inh inactive and LEDGF integ inh inactive.
`Cc1cccc(Oc2ncccc2[N+](=O)[O-])c1C` gave ARFGAP1 inhibitor inactive, CASP6 VEID inh inactive, TDP2 inh inactive, ASAP1 GAP inh inactive and LEDGF integ inh inactive.
CNS(=O)(=O)c1cc(C(=O)O)ccc1OC was read as ARFGAP1 inhibitor inactive, CASP6 VEID inh inactive, TDP2 inh inactive, ASAP1 GAP inh inactive and LEDGF integ inh inactive.
COc1cccc(CN2C(=O)CCC2(C)C(=O)NC2CCCC2)c1 (stereo unspecified) was read as ARFGAP1 inhibitor inactive, TDP2 inh inactive, ASAP1 GAP inh inactive, LEDGF integ inh 22, IN multimer up inactive, TRFRET interf inactive and LEDGF integ conf inactive.
For CCCCOc1cc(NCc2ccccc2)c2ncn(C(C)C)c2c1 the results were ARFGAP1 inhibitor inactive, CASP6 VEID inh inactive, TDP2 inh inactive, ASAP1 GAP inh inactive and LEDGF integ inh inactive.
For COc1ccc(CN(C)C(=O)CCNS(=O)(=O)c2ccccc2)c(OC)c1 the results were ARFGAP1 inhibitor inactive, CASP6 VEID inh inactive, TDP2 inh inactive, ASAP1 GAP inh inactive, LEDGF integ inh 23, IN multimer up inactive, TRFRET interf inactive and LEDGF integ conf inactive.
Screening Cc1ccc(/C=C2\Oc3cc(OCC(=O)NN)ccc3C2=O)o1 returned ARFGAP1 inhibitor inactive, CASP6 VEID inh inactive, TDP2 inh inactive, ASAP1 GAP inh inactive, LEDGF integ inh 20.9, IN multimer up inactive, TRFRET interf inactive and LEDGF integ conf 13.5.
For CC(Nc1ccc(N2CCOCC2)cc1)C(=O)N1c2ccccc2CC1C (stereo unspecified) the results were ARFGAP1 inhibitor inactive, CASP6 VEID inh inactive, TDP2 inh inactive, ASAP1 GAP inh inactive and LEDGF integ inh inactive.
Screening CC1C/C(=C/c2cccs2)C(=O)/C(=C/c2cccs2)C1 (stereo unspecified) returned ARFGAP1 inhibitor inactive, CASP6 VEID inh inactive, TDP2 inh inactive, ASAP1 GAP inh inactive, LEDGF integ inh 29.1, IN multimer up inactive, TRFRET interf inactive and LEDGF integ conf inactive.
For O=C(O)Cc1ccc(NC(=S)Nc2cccc(Cl)c2Cl)cc1 the results were ARFGAP1 inhibitor inactive, TDP2 inh inactive, ASAP1 GAP inh inactive and LEDGF integ inh inactive.
For CSC1(SC2=NCCN2)SC2(NCCN2)S1 the results were ARFGAP1 inhibitor inactive, CASP6 VEID inh inactive, TDP2 inh inactive, ASAP1 GAP inh inactive, LEDGF integ inh 22.7, IN multimer up inactive, TRFRET interf inactive and LEDGF integ conf inactive.
COc1ccc(C(=O)NNC(=O)Cc2coc3cc(OC)ccc23)cc1 was read as ARFGAP1 inhibitor inactive, CASP6 VEID inh inactive, TDP2 inh inactive, ASAP1 GAP inh inactive and LEDGF integ inh inactive.
Cn1ccc2c(N(Cc3ccccc3)Cc3ccccc3)cc3c(c21)C1CCC3O1 (stereo unspecified) was read as ARFGAP1 inhibitor inactive, CASP6 VEID inh inactive, TDP2 inh inactive, ASAP1 GAP inh inactive, LEDGF integ inh 20, IN multimer up inactive, TRFRET interf inactive and LEDGF integ conf inactive.
`O=C(c1ccccc1)c1ccc2c(c1)OCCCO2` gave ARFGAP1 inhibitor inactive, CASP6 VEID inh inactive, TDP2 inh inactive, ASAP1 GAP inh inactive and LEDGF integ inh inactive.
`CCOc1ccc(N2CC(C(=O)Nc3nnc(Cc4ccc(OC)cc4)s3)CC2=O)cc1` (stereo unspecified) gave ARFGAP1 inhibitor inactive, CASP6 VEID inh inactive, TDP2 inh inactive, ASAP1 GAP inh inactive, LEDGF integ inh 15, IN multimer up inactive, TRFRET interf inactive and LEDGF integ conf inactive.
OCCNC1=NCCN1 was read as ARFGAP1 inhibitor inactive, TDP2 inh inactive, ASAP1 GAP inh inactive and LEDGF integ inh inactive.

Screens: PubChem, several laboratories
